RAD52 anneal inh = blocks human RAD52 DNA annealing | P43351 | recombinant RAD52 DNA annealing, FRET fluorescence | inhibition, % at 18.7 µM | 360,000 tested, 0.46% active;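 active means every replicate showing at least 50% inhibition; inconclusive means mean inhibition at least 50% but not in every replicate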
AF4-AF9 inh = MLL-AF4/AF9 protein interaction inhibition; P42568; AlphaScreen, biotin-AF4 peptide binding to FLAG-AF9; inhibition, % at 10 µM; 350,000 tested, 0.47% active;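 active means every replicate reaching a set inhibition limit, whatever the replicate mean, cut at about 25% in these data; inconclusive means mean inhibition reaches that limit but some replicates miss it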;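 further: 0% = plate neutral control median and 100% = total signal loss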
S100A4 MyoIIA = blocks human S100A4 binding to myosin IIA peptide | 360,000 tested, 0.14% active | P26447 | AID 652163 | inhibition, % at 10.7 µM | S100A4/TAMRA-MyoIIA peptide fluorescence polarization;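 active means mean inhibition of at least 70% across replicates, with every replicate also reaching that level; inconclusive means mean inhibition reaches 70% but some replicates fall short; inactive means mean inhibition below 70%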
Target sequence (P26447 whole entry, looked up): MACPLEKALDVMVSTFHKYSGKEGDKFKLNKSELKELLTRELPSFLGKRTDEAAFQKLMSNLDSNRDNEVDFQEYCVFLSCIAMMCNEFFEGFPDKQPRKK
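Compound dosing: one dose per compound; test system: human S100A4 monomer with TAMRA-labelled myosin IIA peptide; probe or stimulus: TAMRA-labelled myosin IIA heavy-chain peptide probe, 5 nM; medium: HEPES buffer with Ca2+, pH 7.2; schedule: 5 min incubation before reading; benchmarks: neutral control DMSO, positive control TFP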
RAD54 branch = blocks human RAD54 Holliday junction branch migration. Q92698. FAM/BHQ fluorescence. inhibition, % at 10.4 µM. 360,000 tested, 0.14% active;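 active means mean normalized replicate activity at least 40 and at least half of replicates scoring 40 or more; inconclusive means only one of the two criteria met; inactive means mean below 40 and under half of replicates reaching 40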;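 further: 0% = median of neutral control wells and 100% = median of positive control wells; inhibitors cause a drop in the FAM fluorescence signal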
dFosB act = enhances mouse delta FosB homodimer DNA binding; P13346; purified delta FosB, TAMRA-CDK5 oligo fluorescence polarization; percent of positive-control signal above neutral wells; activation, % at 25 µM; 340,000 tested, 0.99% active;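 active means mean activation above about 17%, with every replicate also reaching it, limit read from the data, passing the limit was not always enough; inconclusive means only one of the two conditions met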
Target sequence (P13346 whole entry, looked up): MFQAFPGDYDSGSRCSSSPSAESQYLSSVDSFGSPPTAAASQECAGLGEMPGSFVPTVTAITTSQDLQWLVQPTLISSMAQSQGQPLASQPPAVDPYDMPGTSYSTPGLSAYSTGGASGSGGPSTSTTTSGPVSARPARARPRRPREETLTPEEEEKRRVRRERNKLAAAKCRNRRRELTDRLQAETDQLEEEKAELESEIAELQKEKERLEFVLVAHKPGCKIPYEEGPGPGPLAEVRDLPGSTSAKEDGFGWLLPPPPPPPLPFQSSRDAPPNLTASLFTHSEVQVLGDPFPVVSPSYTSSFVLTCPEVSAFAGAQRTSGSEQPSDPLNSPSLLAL
Active calls of the source: *; ! = not active in a repeat. A selection: hits, their analogues and other compounds. The true share with any hit is near 1.5%.

C/C=C/c1ccc2c(c1)O[C@@H](CN(C)C(=O)c1ccccc1F)[C@@H](C)CN([C@@H](C)CO)S2(=O)=O was read as RAD52 anneal inh 2, AF4-AF9 inh 2, S100A4 MyoIIA 4 and RAD54 branch 5.
C#CCOCCOCCOCCNc1nc(N2CCN(C(=O)[C@H](CCCCN)n3cc([C@@H](N)C(C)CC)nn3)CC2)nc(N2CCN(C(=O)[C@H](Cc3cc4ccccc4[nH]3)n3cc([C@@H](N)CC(C)C)nn3)CC2)n1 (stereo partly specified) was read as RAD54 branch 60* and dFosB act 34*.
Oc1ccccc1N=Nc1ccccc1O was read as RAD52 anneal inh -26, AF4-AF9 inh -1, S100A4 MyoIIA -3 and dFosB act -6.
For COc1cccc(C(=O)Nc2ccc3c(c2)C(=O)N(C)[C@H]2CC[C@@H](CC(=O)NCC4CC4)O[C@H]2CO3)c1 the results were RAD52 anneal inh 9, AF4-AF9 inh -3, S100A4 MyoIIA 2 and RAD54 branch 1.
`CN(C)CCn1c(=O)n(Cc2ccccc2)c(=O)c2c3c(sc21)CCCCC3` gave RAD52 anneal inh 14, AF4-AF9 inh 26*, S100A4 MyoIIA -3, RAD54 branch 1 and dFosB act 4.
Screening Nc1ccc(N=Nc2ccccc2)c(N)n1 returned RAD52 anneal inh 11, AF4-AF9 inh 34*, S100A4 MyoIIA -10, RAD54 branch 9 and dFosB act 6.
For CCN(CC)c1ccc(/C=N/N2CCN(Cc3ccccc3Cl)CC2)cc1 the results were RAD52 anneal inh 0, AF4-AF9 inh 26*, S100A4 MyoIIA 15, RAD54 branch 11 and dFosB act -5.
`COc1ccc(NC(C)C(=O)Nc2cc(C(F)(F)F)ccc2N2CCOCC2)c(OC)c1` (stereo unspecified) gave RAD52 anneal inh 0, AF4-AF9 inh 26*, S100A4 MyoIIA 13, RAD54 branch -8 and dFosB act -8.
Nc1ccc(Nc2ccc([N+](=O)[O-])cc2[N+](=O)[O-])cc1 was read as RAD52 anneal inh -2, AF4-AF9 inh 27*, S100A4 MyoIIA -2 and dFosB act -11.
Screening COc1ccc(C(=O)N/N=C/c2sc(N3CCOCC3)nc2-c2ccccc2)cc1OC returned RAD52 anneal inh -29, AF4-AF9 inh 27*, S100A4 MyoIIA -5, RAD54 branch 14 and dFosB act -20.
O=C(Nc1ccccc1N1CCCC1)c1ccc(Br)o1 was read as RAD54 branch -7 and dFosB act 3.
Cc1cc2c(cc1C)C(=O)CCC2 was read as RAD52 anneal inh -7, AF4-AF9 inh 0, S100A4 MyoIIA -3 and RAD54 branch -4.
CN(C)c1ccc(/C=N/N2CCN(Cc3ccccc3Cl)CC2)cc1 was read as RAD52 anneal inh -30, AF4-AF9 inh 31*, S100A4 MyoIIA 2, RAD54 branch 2 and dFosB act -3.
For C[C@H](CO)N1C[C@H](C)[C@H](CN(C)Cc2ccc(Oc3ccccc3)cc2)Oc2ccc(NC(=O)CCCN(C)C)cc2CC1=O the results were RAD52 anneal inh 58*, AF4-AF9 inh 12, S100A4 MyoIIA -1 and RAD54 branch 9.
`C[C@@H]1CN([C@H](C)CO)C(=O)c2cc(NC(=O)c3ccncc3)ccc2O[C@H]1CN(C)Cc1ccc(C(=O)O)cc1` gave RAD52 anneal inh -6, AF4-AF9 inh -1, S100A4 MyoIIA -10 and RAD54 branch 1.
Screening COc1ccccc1-c1cn(CC[C@H]2CC[C@H](NC(=O)CCN3CCCCC3)[C@H](CO)O2)nn1 returned RAD52 anneal inh 7, AF4-AF9 inh 1, S100A4 MyoIIA -8 and RAD54 branch 6.
N#C/C(=C\c1ccccc1[N+](=O)[O-])c1nc(C2CC2)cs1 was read as RAD54 branch -1 and dFosB act -1.
CCOC(=O)c1ccc(Nc2nc(N)c3cc(OC)c(OC)cc3n2)cc1 was read as RAD54 branch inconclusive and dFosB act 37*.
COc1cccc(CN2CC3(CN(C)C3)c3c([nH]c4cc(OC)ccc34)[C@H]2CO)c1 was read as RAD52 anneal inh 46, AF4-AF9 inh 8 and S100A4 MyoIIA 6.
O=C1/C(=C/c2ccc(O)c(O)c2)SC(=S)N1Nc1ccccc1 was read as dFosB act 0.
`O=C(/C=C/c1cccs1)NC(=S)Nc1ccc(C(=O)O)cc1` gave RAD52 anneal inh -25, AF4-AF9 inh -38, S100A4 MyoIIA -1, RAD54 branch -16 and dFosB act 0.
For C[C@@H]1CN([C@H](C)CO)C(=O)c2cc(N(C)C)ccc2O[C@@H]1CN(C)Cc1ccc(-c2ccccc2)cc1 the results were RAD52 anneal inh 11, AF4-AF9 inh 47*, S100A4 MyoIIA -2 and RAD54 branch -14.
For Nc1ccc(N=Nc2ccccc2O)c(N)c1 the results were RAD52 anneal inh -9, AF4-AF9 inh 49*, S100A4 MyoIIA 1 and RAD54 branch -2.
Screening CN1CCN(CC(=O)n2c3c(c4ccccc42)CCCC3)CC1 returned dFosB act 5.
For COC(=O)c1sccc1NC(=O)C1CC(C)=C(C)CC1C(=O)O (stereo unspecified) the results were RAD52 anneal inh -14, AF4-AF9 inh 30*, S100A4 MyoIIA -10 and dFosB act -3.
Cc1cccc(NC(=O)CSc2nsc(SCC(=O)Nc3cccc(C)c3)c2C#N)c1 was read as RAD52 anneal inh -1, AF4-AF9 inh -3, S100A4 MyoIIA 1 and dFosB act 4.
Screening O=C1C(C2=NC(c3ccccn3)C3C(=O)N(c4ccccc4)C(=O)C23)=C(O)c2ccccc21 (stereo unspecified) returned RAD52 anneal inh 5, AF4-AF9 inh -3, S100A4 MyoIIA -3 and dFosB act 26*.
CCN1CCCc2cc(CN(CCN3CCOCC3)C(=S)Nc3ccccc3C)ccc21 was read as RAD52 anneal inh -11, AF4-AF9 inh 5, S100A4 MyoIIA -2 and dFosB act -8.
For C=CC#CC[N+]1(CC#Cc2ccccc2)CCOCC1 the results were RAD52 anneal inh 74*, AF4-AF9 inh 97*, S100A4 MyoIIA 4 and dFosB act -71.
Screening O=C(Nc1ccc2c(c1)OCO2)N1C[C@@H]2N[C@H](C1)C2c1ccc(C=Cc2ccccc2)cc1 (stereo partly specified) returned RAD52 anneal inh 79*, AF4-AF9 inh 56*! and S100A4 MyoIIA 15.
`Cc1ccccc1-c1ccc([C@@H]2[C@H](CO)N3CCCCN(C(=O)Nc4ccc(F)cc4)C[C@@H]23)cc1` gave RAD52 anneal inh -8, AF4-AF9 inh 11, S100A4 MyoIIA 21 and RAD54 branch 2.
For C[C@H](CO)N1C[C@H](C)[C@@H](CN(C)C(=O)CN(C)C)Oc2cc(C#Cc3cccnc3)ccc2S1(=O)=O the results were RAD52 anneal inh 2, AF4-AF9 inh -2, S100A4 MyoIIA -76 and RAD54 branch 6.

Source: PubChem (Broad Institute)
